Laboratory results taken from ChEMBL document CHEMBL6153131, “Rational Design and Optimization of a Potent IDO1 Proteolysis Targeting Chimera (PROTAC)” (J Med Chem, 2025).
Active and inactive are the calls of the source. The rule behind the calls is not given here.

How the values were obtained:
SW1990 = test: Inhibition of kynurenine production in human SW1990 cells pretreated with IFN-gamma for 24 hrs followed by compound addition and measured after 24 hrs by Ehrlich's reagent based analysis; assay type: functional, cell-based; conditions: dose 50-100 nM
[1] = target: T1, Protein cereblon/Indoleamine 2,3-dioxygenase 1 (Homo sapiens, UniProt P14902+Q96SW2); test: PROTAC activity at CRBN/IDO1 in human U87 cells assessed as induction of IDO1 degradation at 100 nM at 0.5 uM pretreated with IFN-gamma for 24 hrs followed by compound addition and measured after 24 hrs in presence of MLN4924 by Western blotting analysis; assay type: cell-based
Target sequence in this assay (P14902 whole entry, looked up): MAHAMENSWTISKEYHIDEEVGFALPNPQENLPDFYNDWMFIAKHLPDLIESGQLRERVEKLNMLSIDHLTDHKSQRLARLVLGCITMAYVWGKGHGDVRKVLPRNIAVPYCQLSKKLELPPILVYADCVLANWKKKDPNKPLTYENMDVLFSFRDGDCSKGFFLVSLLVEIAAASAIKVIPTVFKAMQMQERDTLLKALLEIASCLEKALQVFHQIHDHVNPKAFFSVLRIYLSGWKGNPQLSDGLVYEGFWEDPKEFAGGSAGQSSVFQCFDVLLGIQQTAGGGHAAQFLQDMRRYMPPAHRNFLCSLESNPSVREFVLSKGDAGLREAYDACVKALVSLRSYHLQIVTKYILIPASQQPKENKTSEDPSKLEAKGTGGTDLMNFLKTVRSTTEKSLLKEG
Target sequence in this assay (Q96SW2 whole entry, looked up): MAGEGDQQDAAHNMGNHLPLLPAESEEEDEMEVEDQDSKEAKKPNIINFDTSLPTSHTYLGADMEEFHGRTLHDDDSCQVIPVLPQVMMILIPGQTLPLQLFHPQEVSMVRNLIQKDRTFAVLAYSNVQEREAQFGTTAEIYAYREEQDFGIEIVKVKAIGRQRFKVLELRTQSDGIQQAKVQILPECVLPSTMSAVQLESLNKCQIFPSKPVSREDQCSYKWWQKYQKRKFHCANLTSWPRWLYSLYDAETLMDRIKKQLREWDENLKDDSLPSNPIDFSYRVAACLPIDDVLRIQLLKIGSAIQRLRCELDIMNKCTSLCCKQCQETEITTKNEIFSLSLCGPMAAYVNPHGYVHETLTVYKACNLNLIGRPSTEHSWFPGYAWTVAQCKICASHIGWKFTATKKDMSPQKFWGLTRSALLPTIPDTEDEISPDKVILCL

PC-3 = test: Inhibition of kynurenine production in human PC-3 cells pretreated with IFN-gamma for 24 hrs followed by compound addition and measured after 24 hrs by Ehrlich's reagent based analysis; assay type: functional, cell-based; conditions: dose 50-100 nM
[2] = Half life in female C57BL/6J mouse plasma at 50 mg/kg, ip by LC-MS/MS analysis; assay type: ADME, organism-based
[3] = target: T1, Protein cereblon/Indoleamine 2,3-dioxygenase 1; test: PROTAC activity at CRBN/IDO1 in human U87 cells assessed as induction of IDO1 degradation by measuring remaining activity at 0.01 uM pretreated with IFN-gamma for 24 hrs followed by compound addition and measured after 24 hrs by Western blotting analysis (reference value: 100%); assay type: cell-based
In short: (§1)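 U87 cells given an extended dose range of PROTAC for 24 h, then Western blot for IDO1. IFNγ-induced IDO1 levels normalised to untreated samples. n = 3 independent experiments; mean ± SEM.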
Target sequence in this assay (P14902 whole entry, looked up): as the sequence (P14902 whole entry, looked up) above
Target sequence in this assay (Q96SW2 whole entry, looked up): as the sequence (Q96SW2 whole entry, looked up) above

[4] = target: T1, Protein cereblon/Indoleamine 2,3-dioxygenase 1; test: PROTAC activity at CRBN/IDO1 in human U87 cells assessed as induction of IDO1 degradation at 50 to 100 nM pretreated with compound for 24 hrs followed by compound washout and measured upto 48 hrs by Western blotting analysis; assay type: cell-based; conditions: dose 50-100 nM
In short: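 U87 cells given a 24 h PROTAC pulse, then cultured without compound for up to 48 h after washout. IDO1 assessed by Western blot.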
Target sequence in this assay (P14902 whole entry, looked up): as the sequence (P14902 whole entry, looked up) above
Target sequence in this assay (Q96SW2 whole entry, looked up): as the sequence (Q96SW2 whole entry, looked up) above

[5] = target: T1, Protein cereblon/Indoleamine 2,3-dioxygenase 1; test: PROTAC activity at CRBN/IDO1 in human PC-3 cells assessed as induction of IDO1 degradation pretreated with IFN-gamma for 24 hrs followed by compound addition and measured after 24 hrs by Western blotting analysis; assay type: cell-based; conditions: dose 50-100 nM
In short: (§2)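 Cells had IDO1 induced with IFNγ, then were treated at the indicated concentrations for 24 h. Lines: PDX-6 and PDX-38 adult GBM PDX cells, U87 overexpressing GFP-fused IDO1, PC-3, KNS42, MDA-MB-231, SW-1990 and SKOV-3. Lysates probed for IDO1 and GAPDH by Western blot; representative of 3 separate replicates.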
Target sequence in this assay (P14902 whole entry, looked up): as the sequence (P14902 whole entry, looked up) above
Target sequence in this assay (Q96SW2 whole entry, looked up): as the sequence (Q96SW2 whole entry, looked up) above

[6] = target: T1, Protein cereblon/Indoleamine 2,3-dioxygenase 1; test: PROTAC activity at CRBN/IDO1 in human U87 cell assessed as induction of IDO1 degradation pretreated with IFN-gamma for 24 hrs followed by compound addition and measured after 24 hrs by Western blot analysis; assay type: cell-based
In short: (§3)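 IDO1 in U87 cells induced with 50 ng/mL human IFN-γ, then compound given across an extended dose range for 24 h. IDO1 and GAPDH read by Western blot; IDO1 levels normalized to untreated; DC50 from n = 3 independent experiments.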
Target sequence in this assay (P14902 whole entry): as the sequence (P14902 whole entry, looked up) above
Target sequence in this assay (Q96SW2 whole entry): as the sequence (Q96SW2 whole entry, looked up) above

MDA-MB-231 = test: Inhibition of kynurenine production in human MDA-MB-231 cells pretreated with IFN-gamma for 24 hrs followed by compound addition and measured after 24 hrs by Ehrlich's reagent based analysis; assay type: functional, cell-based; conditions: dose 50-100 nM
Kelly [7] = test: Downregulation of EPHX2 protein level in human Kelly cells at 1 uM incubated for 24 hrs by proteomics analysis; assay type: functional, cell-based
[8] = target: T1, Protein cereblon/Indoleamine 2,3-dioxygenase 1; test: PROTAC activity at CRBN/IDO1 in human U87 cells assessed as induction of IDO1 degradation by measuring remaining activity at 100 nM pretreated with IFN-gamma for 24 hrs followed by compound addition and measured after 2 hrs by Western blotting analysis (reference value: 100%); assay type: cell-based
In short: (§4)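 U87 cells under single continuous PROTAC treatment (50 and 100 nM), sampled at multiple time points up to 72 h. IDO1 assessed by Western blot.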
Target sequence in this assay (P14902 whole entry, looked up): as the sequence (P14902 whole entry, looked up) above
Target sequence in this assay (Q96SW2 whole entry, looked up): as the sequence (Q96SW2 whole entry, looked up) above

[9] = target: T1, Protein cereblon/Indoleamine 2,3-dioxygenase 1; test: PROTAC activity at CRBN/IDO1 in human GBM43 cell assessed as induction of IDO1 degradation at 0.003 uM pretreated with IFN-gamma for 24 hrs followed by compound addition and measured after 24 hrs by Western blotting analysis (reference value: 100%); assay type: cell-based
In short: (§5)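 GBM43 patient-derived cells given an extended dose range of PROTAC for 24 h. Protein analysed by Western blot for IDO1, and IFNγ-induced IDO1 normalised to untreated samples. n = 3 independent experiments; data as mean ± SEM.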
Target sequence in this assay (P14902 whole entry, looked up): as the sequence (P14902 whole entry, looked up) above
Target sequence in this assay (Q96SW2 whole entry, looked up): as the sequence (Q96SW2 whole entry, looked up) above

[10] = target: T1, Protein cereblon/Indoleamine 2,3-dioxygenase 1; test: PROTAC activity at CRBN/IDO1 in human U87 cells assessed as induction of IDO1 degradation at 50 to 100 nM pretreated with IFN-gamma for 24 hrs followed by compound addition and measured upto 72 hrs by Western blotting analysis; assay type: cell-based; conditions: dose 50-100 nM; in short: as §4
Kelly [11] = test: Downregulation of SALL4 protein level in human Kelly cells at 1 uM incubated for 24 hrs by proteomics analysis; assay type: functional, cell-based
[12] = target: T1, Protein cereblon/Indoleamine 2,3-dioxygenase 1; test: PROTAC activity at CRBN/IDO1 in human GBM43 cell assessed as induction of IDO1 degradation at 0.03 uM pretreated with IFN-gamma for 24 hrs followed by compound addition and measured after 24 hrs by Western blotting analysis (reference value: 100%); assay type: cell-based; in short: as §5
[13] = target: T1, Protein cereblon/Indoleamine 2,3-dioxygenase 1; test: Binding affinity to CRBN/6His-tagged recombinant IDO1 (unknown origin) assessed as ternary complex formation by measuring half life by Biolayer Interferometry assay; assay type: protein assay
[14] = target: T1, Protein cereblon/Indoleamine 2,3-dioxygenase 1; test: PROTAC activity at CRBN/IDO1 in human U87 cells assessed as induction of IDO1 degradation by measuring maximum efficacy at 100 nM pretreated with IFN-gamma for 24 hrs followed by compound addition and measured after 24 hrs by Western blotting analysis relative to control; assay type: cell-based; in short: as §3
[15] = target: T1, Protein cereblon/Indoleamine 2,3-dioxygenase 1; test: PROTAC activity at CRBN/IDO1 in human SW1990 cells assessed as induction of IDO1 degradation pretreated with IFN-gamma for 24 hrs followed by compound addition and measured after 24 hrs by Western blotting analysis; assay type: cell-based; conditions: dose 50-100 nM; in short: as §2
[16] = target: T1, Protein cereblon/Indoleamine 2,3-dioxygenase 1; test: PROTAC activity at CRBN/IDO1 in human GBM43 cell assessed as induction of IDO1 degradation at 1 uM pretreated with IFN-gamma for 24 hrs followed by compound addition and measured after 24 hrs by Western blotting analysis (reference value: 100%); assay type: cell-based; in short: as §5
Kelly [17] = test: Downregulation of ADO protein level in human Kelly cells at 1 uM incubated for 24 hrs by proteomics analysis; assay type: functional, cell-based
[18] = target: T1, Protein cereblon/Indoleamine 2,3-dioxygenase 1; test: PROTAC activity at CRBN/IDO1 in human U87 cells assessed as induction of IDO1 degradation by measuring remaining activity at 3 uM pretreated with IFN-gamma for 24 hrs followed by compound addition and measured after 24 hrs by Western blotting analysis (reference value: 100%); assay type: cell-based; in short: as §1
[19] = target: T1, Protein cereblon/Indoleamine 2,3-dioxygenase 1; test: PROTAC activity at CRBN/IDO1 in human U87 cells assessed as induction of IDO1 degradation by measuring remaining activity at 0.03 uM pretreated with IFN-gamma for 24 hrs followed by compound addition and measured after 24 hrs by Western blotting analysis (reference value: 100%); assay type: cell-based; in short: as §1
[20] = target: T1, Protein cereblon/Indoleamine 2,3-dioxygenase 1; test: PROTAC activity at CRBN/IDO1 in human GBM43 cell assessed as induction of IDO1 degradation at 0.01 uM pretreated with IFN-gamma for 24 hrs followed by compound addition and measured after 24 hrs by Western blotting analysis (reference value: 100%); assay type: cell-based; in short: as §5
[21] = target: T1, Protein cereblon/Indoleamine 2,3-dioxygenase 1; test: PROTAC activity at CRBN/IDO1 in human MDA-MB-231 cells assessed as induction of IDO1 degradation pretreated with IFN-gamma for 24 hrs followed by compound addition and measured after 24 hrs by Western blotting analysis; assay type: cell-based; conditions: dose 50-100 nM; in short: as §2

C[C@@H](C(=O)Nc1cccc(OC2CCN(C(=O)CN3CCC(N4CCN(c5ccc6c(c5)C(=O)N(C5CCC(=O)NC5=O)C6=O)CC4)CC3)CC2)c1)[C@H]1CC[C@@H](c2ccnc3ccc(F)cc32)CC1 (some centres undefined)
inhibition (SW1990): Dose-dependent-effect
Activity [1]: inactive
inhibition (PC-3): Dose-dependent-effect
half-life [2]: 5.7 h
Activity [3]: 48%
Activity [4]: Active
Activity [5]: Dose-dependent-effect
DC50 [6]: 7.1 nM
inhibition (MDA-MB-231): Dose-dependent-effect
Activity (Kelly [7]): Active
Activity [8]: 86%
Activity [9]: 75%
Activity [10]: Active
Activity (Kelly [11]): Active
Activity [12]: 34%
T1/2 [13]: 0.289 h
Emax [14]: 88%
Activity [15]: Dose-dependent-effect
Activity [16]: 47%
Activity (Kelly [17]): Active
Activity [18]: 55%
Activity [19]: 27%
Activity [20]: 61%
Activity [21]: Dose-dependent-effect
